PP5 inh: PP5 (human) phosphatase inhibition. P53041. purified PP5c, OMFP substrate fluorescence. inhibition, % at 6.7 µM. 320,000 tested, 0.18% active;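 active = inhibition above the campaign's mean inhibition across all tested compounds plus 3 SD, cut at about 9.5% in these data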;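 also: 0% = DMSO only and 100% = 100 µM cantharidin control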
Target sequence (P53041 whole entry, looked up): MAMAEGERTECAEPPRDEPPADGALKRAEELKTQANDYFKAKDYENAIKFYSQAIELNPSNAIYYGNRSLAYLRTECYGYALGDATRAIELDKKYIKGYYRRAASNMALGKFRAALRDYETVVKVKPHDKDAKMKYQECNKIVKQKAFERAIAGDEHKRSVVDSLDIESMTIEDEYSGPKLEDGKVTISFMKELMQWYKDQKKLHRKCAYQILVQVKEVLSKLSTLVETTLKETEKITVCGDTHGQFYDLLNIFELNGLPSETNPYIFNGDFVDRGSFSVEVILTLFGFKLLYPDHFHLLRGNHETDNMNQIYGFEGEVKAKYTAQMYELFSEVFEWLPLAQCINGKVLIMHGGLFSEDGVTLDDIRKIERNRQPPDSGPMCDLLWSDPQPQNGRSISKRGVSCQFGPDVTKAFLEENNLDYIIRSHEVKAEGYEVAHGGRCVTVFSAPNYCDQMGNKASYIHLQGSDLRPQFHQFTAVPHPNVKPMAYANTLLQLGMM
PP1 inh: blocks human PP1-alpha phosphatase, a PP5 counter-screen | inhibition, % at 6.7 µM | purified PP1alpha, OMFP fluorescence | P62136 | AID 2235 | 320,000 tested, 0.9% active;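 active = inhibition above the mean inhibition of all tested compounds plus 3 SD, computed separately for each screening campaign, cut at about 15% in these data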
T cell modulator: T cell immune modulation candidate. 330,000 tested, 0.068% active. 2C CD8+ T cell-vesicle binding, flow cytometry; hits give low values. response (vesicle binding), % at 7 µM;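 active = response, share of CD8 T cells binding vesicles, and their 90th percentile fluorescence all below set limits, cut at about 80% in these data, passing the limit was not always enough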;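 also: values below 100% mean blocked vesicle binding to the CD8+ T cells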
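Material: murine 2C transgenic CD8+ T lymphocytes / Also added: QL9-peptide-loaded Drosophila micro-vesicles bearing Ld, ICAM-1 and B7-1 / Schedule: binding step 1.5 h, 37 °C, antibody labelling 20 min, ice / Signal: flow cytometry, PE anti-B7-1 (FL2) versus Alexa647 anti-CD8 (FL8), PFA-fixed / Evaluation: percent CD8+ FL2 mean versus row control / Benchmarks: naked versus QL9-loaded vesicles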
HTR2A ag: mouse HTR2A agonism via beta-arrestin recruitment; CHO-K1 mHTR2A beta-arrestin complementation, luminescence; percent of 30 µM serotonin response; activation, % at 7.6 µM; 360,000 tested, 0.66% active; AID 624169;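 active = activation above a run cutoff, the mean activation of all tested compounds plus 3 SD, cut at about 14% in these data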;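 also: 0% = plate median of compound wells and 100% = 30 µM serotonin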
GASC-1 inh: inhibitors of human GASC-1 (JMJD2C) demethylase. GST-JMJD2C(1-420) H3K9me3 demethylation, DELFIA europium. 330,000 tested, 0.069% active. inhibition, % at 2.35 µM. AID 2099;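 active = more than half of a compound's replicate wells show inhibition beyond 50%, single wells judged on their own value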;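 also: signal counts dimethyl H3K9 product captured on neutravidin plate; 0% = median of DMSO wells and 100% = 0.3 times that DMSO median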
PP1 inh confirm: human PP1 phosphatase inhibition, confirmation; AID 2358; purified PP1alpha, OMFP substrate fluorescence; shares compounds with PP1 inh; inhibition, % at 6.7 µM; 1,900 tested, 52% active;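 active = mean PP1 inhibition above a set limit taken from the earlier primary screen, cut at about 15% in these data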
PP5 inh counter: counter-screen for PP1 inhibitors: human PP5 phosphatase inhibition. purified PP5c, OMFP fluorescence. 1,900 tested, 4% active. AID 2360. shares compounds with PP1 inh. inhibition, % at 6.7 µM;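 active = mean PP5 inhibition over triplicate wells above about 9.5% taken from the earlier PP1 screen, limit read from the data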
Numbers without * were called inactive; i = inactive; · = no result shown. Compounds with a hit are over-represented: about 1.7% of the library has one in this group of screens.

SMILES | PP5 inh | PP1 inh | T cell modulator | HTR2A ag | GASC-1 inh | PP1 inh confirm | PP5 inh counter
Cc1ccc(S(=O)(=O)c2cc3c(=O)n4ccccc4nc3n(Cc3ccco3)c2=N)cc1 | 3 | 21* | 352 | -2 | -1 | 5 | 1
CCOC(=O)N1CCC(c2cc(=O)n3[nH]c(C)c(-c4ccc(F)cc4)c3n2)CC1 | 3 | 19* | 141 | -1 | -3 | 13 | -1
Cc1ccccc1NC(=O)Cn1c(O)c(N=NC(=O)c2ccccc2O)c2ccccc21 | 2 | 20* | 332 | 6 | 9 | 24* | -5
O=C(Nc1ccccn1)c1cc2cc([N+](=O)[O-])ccc2s1 | -2 | 21* | 147 | -1 | -5 | 18* | -4
CC(=O)NCCC(=O)NCc1ccc(F)cc1 | -1 | 19* | 526 | -1 | 4 | -6 | -7
COc1ccc(NC(=O)c2cc(-c3ccncc3)nc3ccc(Br)cc23)cc1OC | 1 | 18* | 166 | -10 | 9 | 24* | 0
CCCCn1c(NC(C)=O)c(C#N)c2nc3ccccc3nc21 | 1 | -6 | 347 | -2 | 44 | · | ·
Cc1cc(N2C(=O)C(O)=C(C(=O)c3ccc(C)o3)C2c2cccs2)no1 (configuration not stated) | -1 | 6 | 288 | 8 | 0 | · | ·
COc1cc(CN(C2CCCCC2)S(=O)(=O)c2ccc(S(=O)(=O)N(C)C3CCCCC3)cc2)cc(OC)c1OC | 2 | 19* | 306 | 1 | -4 | -2 | -3
CCCOc1ccc(/C(O)=C2\C(=O)C(=O)N(c3ccccn3)C2c2ccccc2F)cc1C (configuration not stated) | 1 | 24* | 321 | -11 | -1 | 26* | 0
Cc1ccc(-n2c(C)cc(-c3csc(N)n3)c2C)cc1 | -1 | 19* | 797 | 1 | -2 | 2 | -2
Cc1cc(C(=O)CCl)c(C)n1-c1cccc(S(=O)(=O)N2CCOCC2)c1 | 2 | 0 | 303 | · | -1 | · | ·
Cc1ccc(NC(=O)c2cc3ccccc3o2)cc1S(=O)(=O)N(C)C | · | · | · | -2 | · | · | ·
Cn1c(-c2ccccc2)cc(=O)c2ccccc21 | -2 | -4 | 193 | -7 | -3 | · | ·
CCOC(=O)c1cc(-c2ccccc2)sc1NC(=O)C(C)N1C(=O)NC(C)(c2ccc(Cl)cc2)C1=O (configuration not stated) | 4 | 22* | 413 | 0 | 3 | 11 | 1
O=C(O)c1nn(CC(=O)N2CCCCCC2)c(=O)c2ccccc12 | -2 | 8 | 192 | 1 | 7 | · | ·
CC1=CC(=O)c2c(O)ccc(O)c2C1=O | 3 | 28* | 195 | · | · | 2 | 28*
CCc1ccc2[nH]c(C(=O)N(C)c3ccc(F)cc3F)cc2c1 | 2 | 4 | 233 | 2 | 13 | · | ·
O=C(O)c1cc(-c2ccc(Cl)cc2)n(-c2ccc(Cl)cc2)n1 | -1 | 43* | 435 | 5 | 2 | 45* | -3
CC(=O)Oc1ccc2c(=O)c(Oc3ccccc3[N+](=O)[O-])coc2c1 | 1 | 56* | 491 | 1 | 5 | 0 | 1
CN1CCN(C(c2ccc(C(F)(F)F)cc2)c2cc(Cl)c3cccnc3c2O)CC1 (configuration not stated) | 5 | 21* | 281 | · | 2 | 2 | -3
CCSc1nsc(NC(=O)Nc2ccccc2F)n1 | 1 | 1 | 194 | -1 | -1 | · | ·
Cc1cc(NC(=O)CSc2ccc(-c3ccc(Br)cc3)nn2)no1 | -2 | 18* | 227 | -5 | 17 | -3 | -3
CSc1ccc(CCNC(=O)Cn2ncc3c([nH]c4ccccc43)c2=O)cc1 | -8 | -4 | 243 | 7 | 1 | · | ·
Cc1ccccc1C(=O)N1CCc2cc(-c3nc(NC(=O)Cc4ccc5c(c4)OCO5)sc3C)ccc21 | 4 | 19* | 313 | 0 | -1 | 19* | 3
SMILES | PP5 inh | PP1 inh | T cell modulator | HTR2A ag | GASC-1 inh | PP1 inh confirm | PP5 inh counter
O=C(OCCO)c1c(-c2ccccc2)oc2c1C(OCCO)CCC2 (configuration not stated) | · | · | · | -1 | · | · | ·
O=c1[nH]n2c(=O)c3c([nH]c2c1N=Nc1cccc(Cl)c1)CCCC3 | 2 | 37* | i | 0 | 0 | 26* | 0
O=C1/C(=C/C=C/c2ccco2)SC(=S)N1c1ccc(O)cc1 | -1 | 38* | 312 | 1 | 15 | 6 | -2
O=C1C=C(O)CC2(CCCCC2)C1 | · | · | · | -3 | · | · | ·
Cc1ccc(S(=O)(=O)N2CCOCC2)cc1NC(=O)COC(=O)c1ccc(Br)cc1 | · | · | 380 | -5 | 8 | · | ·
Cc1nnsc1C(=O)NNc1c(Cl)cccc1Cl | 3 | -3 | 521 | 1 | -8 | · | ·
COc1ccccc1NC(=O)C(=O)N/N=C(\C)CC(=O)Nc1ccc(OCc2ccccc2)cc1 | 4 | 19* | 200 | 0 | 5 | 24* | -2
Cc1ccc(NC(=O)/C(=C\c2ccc([N+](=O)[O-])cc2)NC(=O)c2ccccc2)cc1 | -1 | 0 | 183 | 2 | 11 | · | ·
O=S(=O)(Nc1ccc(N2CCOCC2)cc1)c1ccc(F)cc1F | -1 | -1 | 401 | -2 | 0 | · | ·
CC(=O)Nc1cccc(NC(=O)CSc2ncc(C(=O)Nc3ccc(F)cc3)c(=O)n2C)c1 | 1 | 34* | 745 | 4 | -6 | 2 | 2
CC(=O)NC12CC3CC(C1)CC(C(=O)N(C)CC(=O)Nc1cccc(F)c1)(C3)C2 | 1 | -3 | 380 | 7 | -2 | · | ·
O=C(CSc1nc2nc(-c3cccs3)cc(C(F)(F)F)c2c(=O)[nH]1)Nc1ccc(F)c(F)c1 | 3 | 39* | 192 | -1 | -2 | 30* | 2
COC(=O)c1ccc(C2C(C(=O)c3ccco3)=C(O)C(=O)N2c2cc(C)on2)cc1 (configuration not stated) | -1 | 7 | 346 | 6 | 0 | · | ·
Cc1ccc(NC(=S)N2CCN(c3ccccc3F)CC2)c(C)c1 | 6 | -1 | 665 | -7 | 3 | · | ·
COc1ccc2c(c1)O[C@@H](c1cccc(C(F)(F)F)c1)[C@H](OC(=O)NCCc1ccc(OC)c(OC)c1)C2=O | 5 | 2 | 443 | · | 0 | · | ·
CCOc1ccc(C(=O)Nc2nnc(NC(=S)Nc3ccccc3)s2)cc1 | 1 | 19* | 681 | -4 | -3 | 33* | 4
O=C(Nc1ccccc1N1CCCC1)c1cccc(-c2cc3ccccc3oc2=O)c1 | 0 | 18* | 118 | -3 | 6 | 19* | -1
Cc1cc(-c2nc3cc(F)ccc3s2)ccc1N | · | · | · | 3 | · | · | ·
Cc1c(C(=O)NCc2cccc(C(F)(F)F)c2)sc(=O)n1Cc1ccc(C(=O)N(C)C)cc1 | · | · | · | -4 | · | · | ·
CSc1nc(N(C)CCO)c2sc3nc(-c4ccco4)c4c(c3c2n1)CCC4 | -1 | 30* | 387 | 7 | 1 | 31* | -1
COc1ccc(COC(=O)CN2C(=O)NC3(CCCC3)C2=O)cc1F | 0 | 34* | 300 | -3 | 5 | -3 | -3
